The list is not random: actives were taken first. Their share in the collection is about 1.4%.
PG9 Ab binder: binders of HIV-1 gp120 antibody PG9, primary screen, biochemical, TR-FRET; HIV-1 gp120 / PG9 antibody interaction; TR-FRET gp120-PG9 antibody binding; inhibition, % at 6.7 µM; 360,000 compounds, 0.43% hits; AID 624416, 2012; in the data active = inhibition above about 8.5%
NR2E3 ag-1: inhibitors of NR2E3-RetCOR corepressor binding, primary screen, NR2E3 agonist project, biochemical, TR-FRET, GST-NR2E3, biotin-RetCOR. Photoreceptor-specific nuclear receptor (Homo sapiens), Q9Y5X4. 1536-well. inhibition of corepressor binding, % at 4.78 µM. 320,000 compounds, 0.12% hits. AID 2300, 2010;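 active = percent inhibition above the cutoff of mean plus 3 SD of all tested compounds, set per screening campaign, cut at about 20% in these data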;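 note: 0% = DMSO wells and 100% = biotin wells as full block of FRET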
Target sequence (Q9Y5X4 whole entry, looked up): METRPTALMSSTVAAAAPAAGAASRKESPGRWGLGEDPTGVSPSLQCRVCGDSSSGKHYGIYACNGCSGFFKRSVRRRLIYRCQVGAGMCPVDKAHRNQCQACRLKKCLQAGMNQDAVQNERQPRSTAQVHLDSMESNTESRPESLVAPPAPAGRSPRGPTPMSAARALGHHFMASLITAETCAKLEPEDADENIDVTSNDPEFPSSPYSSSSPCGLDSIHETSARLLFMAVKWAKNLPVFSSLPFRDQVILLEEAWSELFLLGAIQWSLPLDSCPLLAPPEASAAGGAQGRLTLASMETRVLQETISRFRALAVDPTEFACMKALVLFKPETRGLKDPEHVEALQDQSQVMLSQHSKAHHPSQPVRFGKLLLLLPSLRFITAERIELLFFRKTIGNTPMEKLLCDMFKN
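Material: NR2E3–RetCOR corepressor complex / Amount: 1.35 nM GST-NR2E3 / Medium: Tris pH 7.5 / Compound: single nominal compound dose of 4.8 µM / Incubation: 5 h at 4 °C / Technique: TR-FRET, Eu(K)-anti-GST donor, streptavidin-D2 acceptor, ex 340, em 617/671 nm / Read-out basis: percent loss of FRET ratio relative to control wells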
NR2E3 ag-2: NR2E3 agonists in two-hybrid cells, primary screen, cell-based, luminescence, CHO-S, Gal4-NCOR/VP16-NR2E3; Photoreceptor-specific nuclear receptor (Homo sapiens), Q9Y5X4; luciferase; inhibition of corepressor binding, % at 3.98 µM; 360,000 compounds, 0.35% hits; AID 602229, 2012;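 active = inhibition above the mean of all tested compounds plus 3 SD, cut at about 70% in these data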;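 note: 0% = DMSO with NR2E3 transfected cells and 100% = cells lacking NR2E3 construct; higher means lower luciferase signal from less NR2E3 corepressor binding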
NR1D1 modulator: modulators of Rev-erb alpha DNA binding, primary screen, biochemical, FITC-DNA, fluorescence polarization, uHTS | Rev-erbα–FITC-DNA binding, 90 min | activity, % at 10 µM | 370,000 compounds, 0.79% hits | AID 1259318, 2017;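 active = activity above about 14%, limit read from the data; passing the limit was not always enough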;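 note: 0% = DMSO wells with 35 nM protein and 100% = DMSO wells with 750 nM protein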
NR2E3 ag confirm-1: NR2E3 agonists, confirmation, biochemical, TR-FRET; shares compounds with NR2E3 ag-1; cell-free NR2E3 corepressor release, 5 h; activation (reported as inhibition), % at 3.98 µM; 360 compounds, 39% hits; AID 2379, 2010; in the data active = activation above about 20%
PPARg-NCOR2 ctr: agonists of PPARg-NCOR2 corepressor interaction, counter-screen for NR2E3 agonist project, biochemical, TR-FRET; inhibition, % at 3.98 µM; AID 504787, 2011; 360 compounds, 45% hits; TR-FRET PPARg-NCOR2 coregulator interaction; shares compounds with NR2E3 ag-1; in the data active = inhibition above about 20%;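 note: 0% = DMSO vehicle and 100% = wells without protein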
NR2E3 ag confirm-2: NR2E3 agonist confirmation in cells, cell-based, luminescence, CHO-S two-hybrid | inhibition, % at 3.98 µM | CHO-S mammalian two-hybrid NR2E3-NCOR, luciferase luminescence | shares compounds with NR2E3 ag-2 | AID 624378, 2012 | 2,300 compounds, 51% hits;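 active = average inhibition above a cutoff equal to the mean inhibition of all tested compounds plus one SD, cut at about 70% in these data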;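 note: 0% = DMSO in NR2E3 cells and 100% = DMSO in cells lacking NR2E3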
GAL4-VP16 luc: GAL4-VP16 reporter modulators, confirmation, counter-screen for NR2E3 agonist project, cell-based, luminescence, CHO-S, high throughput | shares compounds with NR2E3 ag-2 | 2,300 compounds, 29% hits | CHO-S GAL4-VP16 luciferase reporter | inhibition, % at 3.98 µM | AID 624379, 2012;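 active = mean inhibition above a cutoff equal to the average over all tested compounds plus one standard deviation, cut at about 70% in these data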;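 note: luciferase from a UAS reporter driven by GAL4-VP16 transactivation; 0% = DMSO with VP16-transfected cells and 100% = DMSO with cells lacking VP16; higher means less reporter light so more repression of VP16 activity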
PG9 bind confirm: binders of anti-gp120 antibody PG9, confirmation, biochemical, TR-FRET. shares compounds with PG9 Ab binder. TR-FRET PG9 antibody binding. inhibition, % at 6.7 µM. 1,500 compounds, 90% hits. AID 651571, 2012; in the data active = inhibition above about 9%
PGV04 counter: binders of control antibody PGV04, counter-screen for PG9 antibody binder project, biochemical, TR-FRET, distinct HIV envelope site; TR-FRET PGV04 antibody-gp120 binding; inhibition, % at 6.7 µM; 1,500 compounds, 95% hits; shares compounds with PG9 Ab binder; in the data active = inhibition above about 9.5%
Active calls of the source: *; ! = a repeat was not active.

What do the screens show for `O=C(CN1CCOCC1)c1cccc2ccccc12`?
PG9 Ab binder: 0; NR2E3 ag-1: 2; NR2E3 ag-2: -3; NR1D1 modulator: 7

Results for O=C(c1cc(F)ccc1F)C1CCCN(CCCc2ccccc2)C1 (stereo not given) ?
PG9 Ab binder: 1; NR2E3 ag-1: 0; NR2E3 ag-2: -9; NR1D1 modulator: 1

What do the screens show for `COC(COC(N)=O)C1=C(N2CC2)C(=O)C(C)=C(N2CC2)C1=O` (stereo not given)?
PG9 Ab binder: -21; NR2E3 ag-2: 0; NR1D1 modulator: 0

Results for COc1ccc2nc(-c3ccc(CN4CCC(n5nnc6ccccc65)CC4)cc3)c(-c3ccccc3)nc2c1 ?
PG9 Ab binder: 2; NR1D1 modulator: 4

What do the screens show for `CCOC(=O)c1c(C=O)c2ccccc2n1Cc1ccccc1F`?
PG9 Ab binder: 0; NR2E3 ag-1: -2; NR2E3 ag-2: 0; NR1D1 modulator: 3

What do the screens show for `CCCCNCC(O)c1ccc(O)cc1` (stereo not given)?
NR1D1 modulator: 2

Results for COc1ccccc1N1CCN(Cc2cccc(OC)c2O)CC1 ?
PG9 Ab binder: 2; NR2E3 ag-1: 1; NR2E3 ag-2: 15; NR1D1 modulator: 1

Results for CC(C)C[C@@H]1COc2cc(N3CCN(C)CC3)ccc2S(=O)(=O)N1 ?
PG9 Ab binder: 1; NR2E3 ag-2: -17; NR1D1 modulator: -2

What do the screens show for `O=C1NCN(c2ccccc2)C12CCN(C(c1cccs1)c1nnnn1Cc1ccccc1)CC2` (stereo not given)?
PG9 Ab binder: -1; NR2E3 ag-2: 2; NR1D1 modulator: -3

How did C1=C(c2c[nH]c3ccccc23)CCN(Cc2ccccc2)C1 do in these assays?
PG9 Ab binder: -1; NR2E3 ag-1: 2; NR2E3 ag-2: -19; NR1D1 modulator: 1

How did CCOC(=O)[C@]12Cc3cc(C)ccc3[C@H]1N(C1CCCCC1)C(=O)c1cc(OC)ccc12 do in these assays?
PG9 Ab binder: 0; NR2E3 ag-2: 95*; NR1D1 modulator: -2; NR2E3 ag confirm-2: 99*; GAL4-VP16 luc: 43

What do the screens show for `C[CH2][Hg][S]c1ccccc1C(=O)O`?
PG9 Ab binder: -3; NR2E3 ag-1: 4; NR2E3 ag-2: 93*; NR1D1 modulator: -4

How did CN(C)C1(CNC(=O)Nc2ccc(Cl)c(Cl)c2)CCCCC1 do in these assays?
PG9 Ab binder: 2; NR2E3 ag-1: 0; NR2E3 ag-2: 17; NR1D1 modulator: 5

Results for CN(C)c1ccc(/C=C/c2cc[n+](C)c3ccccc23)cc1 ?
PG9 Ab binder: -129; NR2E3 ag-2: 61; NR1D1 modulator: 7; NR2E3 ag confirm-2: 77*; GAL4-VP16 luc: 38

Results for CC(=NNC(=S)N1CC2CCC(CC2)C1)c1nccs1 ?
PG9 Ab binder: 1; NR2E3 ag-2: 96*; NR1D1 modulator: 1; NR2E3 ag confirm-2: 100*; GAL4-VP16 luc: 85*

What do the screens show for `CC(=NCc1cccnc1)c1c(O)n(-c2ccccc2)c(=O)[nH]c1=O`?
PG9 Ab binder: -4; NR2E3 ag-1: 4; NR2E3 ag-2: -10; NR1D1 modulator: -5

How did N#CC(C#N)=NNc1ccc(-n2ccc(C(F)(F)F)n2)cc1 do in these assays?
PG9 Ab binder: 0; NR2E3 ag-1: 2; NR2E3 ag-2: 96*; NR1D1 modulator: -8; NR2E3 ag confirm-2: 18; GAL4-VP16 luc: 68

How did CCC(=NCCc1c[nH]c2ccccc12)c1c(O)n(C)c(=O)n(C)c1=O do in these assays?
PG9 Ab binder: 1; NR2E3 ag-1: 6; NR2E3 ag-2: 73*; NR1D1 modulator: -2; NR2E3 ag confirm-2: 87*; GAL4-VP16 luc: 77*

How did CC(=O)OC1(C)CC(C)C(=O)C(C(O)CC2CC(=O)NC(=O)C2)C1 (stereo not given) do in these assays?
PG9 Ab binder: -1; NR2E3 ag-2: 105*; NR1D1 modulator: -1; NR2E3 ag confirm-2: 99*; GAL4-VP16 luc: 99*

Results for NCCc1cc(O)c(O)cc1O ?
PG9 Ab binder: 11*!; NR2E3 ag-2: -17; NR1D1 modulator: -28

What do the screens show for `NC(Cc1cc(O)c(O)cc1O)C(=O)O` (stereo not given)?
NR2E3 ag-1: 25*; NR2E3 ag confirm-1: 38*; PPARg-NCOR2 ctr: 2

How did CCN1C(=O)C(=C2C=C(C)N(Cc3ccco3)C(C)=C2)C(=O)N(CC)C1=S do in these assays?
PG9 Ab binder: 20*; NR2E3 ag-1: 25*; NR2E3 ag-2: -2; NR1D1 modulator: 2; NR2E3 ag confirm-1: 14; PPARg-NCOR2 ctr: 17; PG9 bind confirm: 22*; PGV04 counter: 27*

How did CCC(=NCCOc1ccc(Cl)cc1)c1c(O)n(C)c(=O)n(C)c1=O do in these assays?
PG9 Ab binder: 0; NR2E3 ag-1: 0; NR2E3 ag-2: 79*; NR1D1 modulator: -7; NR2E3 ag confirm-2: 96*; GAL4-VP16 luc: 83*

Results for C[C@]12C[C@@H](O)[C@H](O)CC1=CCC1C2CC[C@]2(C)C(=O)CCC12 (stereo not given in full) ?
PG9 Ab binder: 0; NR2E3 ag-2: -12; NR1D1 modulator: 0

What do the screens show for `O=Cc1cn(Cc2ccccc2F)c2ccccc12`?
PG9 Ab binder: 0; NR2E3 ag-1: -2; NR2E3 ag-2: 14; NR1D1 modulator: 2

Source: PubChem BioAssay (several laboratories)
